Source: publication PMC6001687 (The Journal of Dermatology, 2018)
Values joined by “and” are separate entries in the source; they are usually repeats but may differ in a detail not shown here. Equal entries are not always repeated.

Key:
[1] = Plasma pharmacokinetics after topical application, QBX1‐2 study; type: in vivo, human
Procedure, shortened: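 Japanese healthy male volunteers or adult atopic dermatitis patients; 5 g ointment to back skin or eczematous areas, either once (removed at 24 h) or twice daily at 12-h intervals for 7 days. Plasma at 0–48 h after single dose; repeated dosing on days 1 and 7 at 0–24 h after morning dose, plus day-4 trough. LC-MS/MS, LLOQ 1 ng/mL (below set to zero); non-compartmental. Tmax as median.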

[2] = Urine pharmacokinetics after topical application, QBX1‐2 study; type: in vivo, human
Procedure, shortened: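 Adult atopic dermatitis patients; 5 g ointment to eczematous areas twice daily for 7 days. On day 7, urine collected at 0–4, 4–8, 8–12 and 12–24 h, assayed by LC-MS/MS (LLOQ 25 ng/mL). Amount excreted = sum over intervals of concentration × urine volume. Renal clearance = amount excreted ÷ plasma AUCtau (12-h dosing interval, non-compartmental).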

JAK1 = conditions: read-out: half maximal inhibitory concentration, JAK1; cited from earlier work
JAK2 = conditions: read-out: half maximal inhibitory concentration, JAK2; cited from earlier work
JAK3 = conditions: read-out: half maximal inhibitory concentration, JAK3; cited from earlier work
Tyk2 = conditions: read-out: half maximal inhibitory concentration, Tyk2; cited from earlier work
[3] = p.o. administration; ref data not published; cited from earlier work

Tmax ([1]; human, plasma, topical, 5 g of 3% ointment twice daily): 4 h
CL renal ([2]; human, urine and plasma, topical, 5 g of 3% ointment twice daily): 330 mL/min
fe (fraction excreted into urine to the applied dose) ([2]; part 1, healthy volunteers, single application of 3% JTE‐052 ointment, 0–48‐h interval, n = 6): 0.016% and 0.016 ± 0.007%
fe (fraction excreted into urine to the applied dose) ([2]; part 2, AD patients, single application of 1% JTE‐052 ointment, 0–48‐h interval, n = 6): 0.382% and 0.382 ± 0.341%
fe (fraction excreted into urine to the applied dose) ([2]; part 2, AD patients, single application of 3% JTE‐052 ointment, 0–48‐h interval, n = 5): 0.406% and 0.406 ± 0.508%
fe (fraction excreted into urine to the applied dose) ([2]; part 3, AD patients, repeated application of 1% JTE‐052 ointment, day 7 after the morning application, 0–12‐h interval, n = 8): 0.191% and 0.191 ± 0.174%
fe (fraction excreted into urine to the applied dose) ([2]; part 3, AD patients, repeated application of 3% JTE‐052 ointment, day 7 after the morning application, 0–12‐h interval, n = 7): 0.289% and 0.289 ± 0.136%
SMILES: C[C@H]1CN(C(=O)CC#N)[C@]12CCN(c1ncnc3[nH]ccc13)C2 [JTE‐052]
half‐life [3]: ~ 4 h
